Compound activity deposited in PubChem BioAssay by several laboratories.
Hits are enriched below; roughly 4.7% of the tested compounds scored in any of these assays.
MPTP block: mitochondrial permeability transition pore inhibitors, primary screen, biochemical, isolated mouse mitochondria, absorbance; Ca2+ swelling absorbance, 30 min; 360,000 tested, 1.4% active; inhibition, % at 10 µM; AID 602449, 2012;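 active means inhibition of 50% or more, scaled per plate between neutral and stimulator controls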
NR3A LBD binder: binders of NR3A ligand-binding domain, primary screen, biophysical, differential scanning fluorimetry, uHTS. 340,000 tested, 2.5% active. Glutamate receptor ionotropic, NMDA 3A (GRIN3A) ligand-binding domain. Tm shift relative to glycine control, % at 25 µM. NR3A LBD differential scanning fluorimetry, Tm shift; 0% = protein alone, 100% = glycine-bound protein;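 active means melting temperature shift of at least 10% of the positive control shift, at one fixed dose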
MT1-MMP act inh: blockers of MT1-MMP proenzyme processing, primary screen, HT1080 RFP-PRO-GFP cells, GFP/RFP fluorescence. Matrix metalloproteinase-14 (Homo sapiens), P50281. GFP/RFP ratio fluorescence, overnight; percent of plate control window, DMSO zero. GFP/RFP ratio change, % at 20 µM. 360,000 tested, 0.061% active;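 active means GFP/RFP ratio change of at least 30% with cell ATP level not reduced by more than half and red fluorescence within 50% of control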
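Compound: 20 µM single dose, 1% DMSO / System: HT1080 RFP-PRO-GFP cells / Controls: DMSO and RFP-L50D-GFP cell wells / Read-out basis: GFP/RFP fluorescence ratio / Schedule: overnight compound exposure at 37 °C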
SKN-1 inh: suppressors of acrylamide-induced Pgst-4::GFP reporter in worms, primary screen, SKN-1 inhibitor project, whole organism, uHTS, GFP/RFP fluorescence ratio, strain VP596. C. elegans VP596 Pgst-4::GFP/RFP ratio, 24 h. inhibition, % at 21.8 µM. 360,000 tested, 0.49% active. AID 624304, 2012;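 active means interference check ratio from 0.5 to 1.5 plus GFP to RFP signal ratio inhibition reaching or exceeding a fixed threshold, cut at about 30% in these data, passing the limit was not always enough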
ADAM10 inh: human ADAM10 inhibitors, primary screen, biochemical, QFRET, HTS | inhibition, % at 7 µM | recombinant ADAM10, EDANS/DABCYL FRET peptide cleavage, 3 h | 370,000 tested, 0.62% active;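 active means inhibition above a per-campaign cutoff equal to the mean of compounds falling between control-based bounds plus 3 SD, cut at about 20% in these data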
ADAM17 inh: ADAM17 inhibitors, primary screen, biochemical, QFRET. inhibition, % at 6.95 µM. recombinant ADAM17, EDANS/DABCYL FRET peptide cleavage. AID 720648, 2013. Disintegrin and metalloproteinase domain-containing protein 17 (Homo sapiens), P78536. 370,000 tested, 0.83% active;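 active means inhibition above the mean of compounds lying between control limits plus 3 SD, set per campaign, cut at about 8.5% in these data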
Rh123 counter: fluorescence retest of MPTP screen hits in isolated mitochondria, single concentration; 5,000 tested, 78% active; shares compounds with MPTP block; inhibition, % at 10 µM; membrane potential, Rhodamine 123 fluorescence; AID 624504, 2012; in the data active means inhibition above about 22%
MPTP abs DR: mitochondrial permeability transition pore inhibitors, dose response, biochemical, absorbance, uHTS hits; shares compounds with MPTP block; isolated mitochondria swelling; IC50, µM; 780 tested, 58% active; in the data active means IC50 below about 20 µM
MPTP counter DR: fluorescent counter-screen in isolated mitochondria, dose response, counter-screen for MPTP inhibitor project, biochemical, fluorescence, uHTS hits. shares compounds with MPTP block. isolated mitochondria counterscreen, fluorescence read-out. IC50, µM. 780 tested, 49% active; in the data active means IC50 below about 80 µM
Of the large screens only hits and unclear results are named; the others gave an inactive call (follow-up assays come after a bar, where shown).

C[C@@H]1CN([C@@H](C)CO)S(=O)(=O)c2ccc(-c3cccc(C#N)c3)cc2O[C@@H]1CN(C)C(=O)c1ccc(F)cc1	none (no result: NR3A LBD binder)
COC(=O)c1cnc(Nc2cccc(C(F)(F)F)c2)c([N+](=O)[O-])c1	none
CC(On1c(-c2ccccc2)nc2ccc(Cl)cc21)C(=O)O (configuration not stated)	none
CC(C)c1ccccc1NC(=O)c1ccc2ncsc2c1	none
Cc1ccc(NC(=O)CSc2nnc(Cn3cnc4ccccc43)o2)c(C)c1	none
O=[N+]([O-])c1cc(/C=N/N/C(=N/c2ccccn2)c2ccccn2)ccc1O	MPTP block 78 | Rh123 counter inactive
CCOC(=O)c1cc(NC(=O)Nc2ccc(Br)cc2)c(C)nc1C	MPTP block 73.8 | Rh123 counter 69.8
O=C(Nc1nnc(-c2cccs2)o1)c1cccc(C(F)(F)F)c1	none
CCCn1c(N)c(N(CCOC)C(=O)c2cc(C)cc(C)c2)c(=O)[nH]c1=O	none
Cc1ccc(NC(=O)CSc2ccccc2NC(=O)c2cccc(Cl)c2)cc1Cl	MPTP block 80 | Rh123 counter inactive | MPTP abs DR inactive | MPTP counter DR 6.3
S=C(NCc1ccc(Cl)cc1)Nc1ccccc1	MPTP block 65 | Rh123 counter 93
CCOC(=O)c1sc(NC(=O)Cc2ccc(F)cc2)nc1C	none
CCOc1ccc(OCC)c(NC(=O)CSc2nc3cccnc3n2C)c1	none
O=C(CN(Cc1ccccc1)C(=O)c1csnn1)NCc1ccc2c(c1)OCO2	none (no result: MT1-MMP act inh)
O=C(CCCNC(=O)c1ccc(Cl)cc1)NCc1ccc(F)cc1	none
CC(C)N=c1scc(-c2ccco2)n1/N=C/c1ccc(O)c(O)c1	MPTP block 63.2 | Rh123 counter 41.5
COc1ccc(CCNc2ncnc3sc(C)cc23)cc1OC	MPTP block 101.0 | Rh123 counter 95.9
Nc1nonc1C(=O)NCCNCc1c(OCc2ccccc2F)ccc2ccccc12	MPTP block 95 | Rh123 counter 23
CC(C)Cn1c(N)c(C(=O)CSc2ncccn2)c(=O)n(C)c1=O	none
Fc1ccc(NC(=S)Nc2cccc3cnccc23)cc1	none
S=C(NNc1ccnc2cc(Cl)ccc12)Nc1ccccc1Cl	MPTP block 98.3, NR3A LBD binder 20.4 | Rh123 counter 77.4
CCOc1ccc(OCC)c(NC(=O)CSc2nc3ccccc3c(=O)n2C)c1	MPTP block 93.1 | Rh123 counter 74.5
CCCc1cc(=O)[nH]c(Nc2ccc(Cl)cc2)n1	none
COc1cc(/C=N/N2C(=O)CSC2=S)ccc1O	none
COc1ccc(NC(=O)C2Cc3c(-c4ccc(Cl)cc4)ccnc3O2)cc1OC (configuration not stated)	MPTP block 70 (no result: NR3A LBD binder) | Rh123 counter 80
O=C1c2ccc(Br)cc2C(=O)N1c1ccc(Cc2ccncc2)cc1	MPTP block 102 | Rh123 counter 92
